In the library only some 1% were active in any assay of this set; here they are far more common.
Furin inh = human furin inhibitors, primary screen, biochemical, fluorescence intensity. AID 463115, 2010. inhibition, % at 20 µM or 30 µM. actives 0.061% (n = 220,000). purified furin, fluorogenic substrate cleavage; in the data active means inhibition above about 25%
HSV replic up = enhancers of HSV replication in host cells, fold increase, host cell viability; HSV replication augmentation in cells; maximum fold increase; actives 0.005% (n = 220,000); AID 1956, 2009; in the data active means maximum fold increase above about 1.5; tested in PC3 cells
FXIIa inh 1536 = human FXIIa protease inhibitors, primary screen, biochemical, 1536-well. inhibition, % at 5 µM. actives 0.3% (n = 220,000). purified FXIIa, Boc-QGR-AMC fluorogenic substrate, 2 h. Coagulation factor XII (Homo sapiens), P00748. AID 800, 2007; in the data active means inhibition above about 40%
thrombin 1536 = human alpha-thrombin inhibitors, primary screen, counter-screen for coagulation protease inhibitor project, biochemical, 1536-well, fluorogenic AMC substrate | Boc-VPR-AMC fluorogenic substrate cleavage | inhibition, % at 5 µM | actives 0.26% (n = 220,000) | AID 1046, 2008;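 active means inhibition at or above 40%; inactive means inhibition below 40%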
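Material: human alpha-thrombin enzyme / Medium: pH 7.5 Tris (50 mM) with NaCl 150 mM, Tween 20 0.05% / Compound: single-point dosing at 5 µM, 0.2% DMSO / Incubation: enzyme reaction carried out at room temperature / Detection: AMC fluorescence, 355/460 nm / Read-out basis: percent inhibition scaled between no-compound controls and no-enzyme blanks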
FXIa inh = human FXIa protease inhibitors, primary screen, biochemical, 1536-well. purified FXIa, Boc-Glu-Ala-Arg-AMC fluorogenic substrate. inhibition, % at 5 µM. actives 0.14% (n = 220,000). AID 798, 2007;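 active means inhibition of at least 40%; inactive means inhibition below 40%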;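 further: fluorescence of freed AMC excited at 355 nm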
KLK5 inh = human KLK5 protease inhibitors, primary screen, biochemical, 1536-well. inhibition, % at 5 µM. actives 0.59% (n = 210,000). recombinant hK5, fluorogenic AMC substrate cleavage. Kallikrein-5 (Homo sapiens), Q9Y337;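 active means inhibition of 40% or more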
Target sequence (Q9Y337 67-293 limits assumed): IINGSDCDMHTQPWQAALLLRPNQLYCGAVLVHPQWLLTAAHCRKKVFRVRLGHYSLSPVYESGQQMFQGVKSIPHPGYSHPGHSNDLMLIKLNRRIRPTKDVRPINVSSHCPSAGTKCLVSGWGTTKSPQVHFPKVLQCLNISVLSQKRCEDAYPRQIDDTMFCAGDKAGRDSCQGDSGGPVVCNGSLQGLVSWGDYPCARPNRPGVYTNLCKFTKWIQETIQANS
Hits are given with their value; i = inactive; ? = inconclusive; nt = not tested or not shown.

SMILES	Furin inh	HSV replic up	FXIIa inh 1536	thrombin 1536	FXIa inh	KLK5 inh
CCn1c(NCc2ccc3c(c2)OCO3)nc2ccccc21	i	i	i	i	i	53.2
COc1ccc(OC)c(N(CC(=O)Nc2cccc(C(F)(F)F)c2)S(C)(=O)=O)c1	i	i	i	nt	i	i
N#CCn1c(C2CCCCC2)nc2ccccc2c1=O	i	i	i	i	i	i
CCCNC(=O)N1C2=NC(C(=O)OC)=C(C(=O)OC)[C@@H]3N(Cc4ccccc4)c4ccccc4[C@]23C[C@H]1CO	nt	i	nt	nt	nt	nt
CCOC(=O)CNC(=O)Cc1ccc(OC)cc1	i	i	43	i	i	i
CCCOP(=O)(OCCC)C1(Nc2ccc(C)cc2)CCCCC1	26.0	nt	i	i	i	i
CCOC(CCn1c(SCC(=O)Nc2cc(C)on2)nc2ccccc2c1=O)OCC	i	i	i	i	i	i
O=C(Oc1ccccc1)N(c1ccccc1)c1ccccc1	i	i	i	i	i	i
COc1ccc(OC)c(/C=N/Nc2cc(C)nc(N3CCOCC3)n2)c1	i	i	40	i	i	58
O=C(CC(=O)N/N=C/c1cccs1)NCc1ccccc1	i	i	i	i	i	i
COCC(=O)n1nc(-c2ccccc2)nc1NCc1cccs1	i	i	i	85.7	i	i
Cc1ccc(S(=O)(=O)NN2C(=O)/C(=C/c3cccn3C)SC2=S)cc1	i	i	i	i	i	40.9
C/C(N)=C(/C#N)C(=O)CSc1nc2cc(Cl)ccc2s1	i	i	i	41	i	i
O=C(NC(=S)Nc1cc(C(F)(F)F)ccc1N1CCOCC1)c1ccco1	i	i	i	i	i	42.4
COc1cc(OC)cc(C(=O)N2CCN(Cc3ccccc3C(F)(F)F)CC2)c1	i	i	40.5	i	i	i
O=C1C2C3c4ccccc4C(c4ccccc43)C2C(=O)N1/N=C/c1cccc(O)c1 (centres undefined)	i	i	i	i	i	42
Cc1ccccc1NC(=O)C1(NC(=O)c2cccc(N3C(=O)CSC3c3ccccc3)c2)CCCCC1 (centres undefined)	i	i	i	i	i	80.0
O=C(COC(=O)c1ccccc1Br)Nc1ccc(F)cc1	i	i	41	i	i	i
Cc1nn(CC(=O)c2ccc(Cl)s2)c(C)c1[N+](=O)[O-]	i	i	i	i	43	i
c1ccc(-c2n[nH]c3c2CCC3)cc1	i	i	i	i	i	50.5
O=c1c([N+](=O)[O-])c(N2CCCC2)c2ccccc2n1-c1ccccc1	i	i	i	i	i	i
CC(C)OC(=O)CSc1ncnc2c1cnn2-c1ccccc1	i	i	i	i	i	i
O=C(NCc1ccco1)c1c2c(nc3ccccc13)CCC2	i	nt	48	i	i	i
Cc1cc(NC(=O)CSc2nc3c(c(=O)n2-c2ccc(Br)cc2)SCC3)no1	i	i	i	i	i	i
CC12COC3(C(=O)Nc4nccs4)CC1CCC32C (centres undefined)	i	i	i	i	i	72
SMILES	Furin inh	HSV replic up	FXIIa inh 1536	thrombin 1536	FXIa inh	KLK5 inh
CCc1ccc(NC(=S)N(Cc2cccc(Br)c2)CC2CCC(C(=O)O)CC2)cc1 (centres undefined)	i	i	i	i	i	65.5
O=C(C(Sc1ccccc1)c1ccccc1)N1CCOCC1 (centres undefined)	i	i	i	i	i	i
COc1ccc(S(=O)(=O)NCc2c(-c3ccccc3)noc2C)c(OC)c1	i	i	i	i	59	i
CCc1cccc(CC)c1N(COC)C(=O)Cn1c(CO)nc2ccccc21	i	i	43.4	i	i	i
CSc1ncc(CNc2cc([N+](=O)[O-])ccc2C)c(N)n1	nt	i	nt	nt	nt	nt
Cn1c(SCC(=O)NC(C)(C)C)nnc1-c1ccc(C(C)(C)C)cc1	i	i	i	i	i	42
Cc1cccc(NC(=O)c2ccc(C3SCC(=O)N3CCc3ccccc3)cc2)c1C (centres undefined)	i	i	i	i	i	i
CCOC(=O)CNC(=O)c1cc(OC)cc(OC)c1	i	i	i	i	i	i
CC(=O)Nc1ccc(NC(=O)CSc2nccn2Cc2ccccc2)cc1	i	i	i	i	i	57
NC(=O)c1cccc(CC(=O)c2ccccc2)c1	i	i	i	i	i	i
CCS(=O)(=O)N1CCCC(c2nc(-c3cccc(OC)c3)no2)C1 (centres undefined)	i	i	i	i	i	40
Cc1cc(=O)oc2cc(OC(=O)CCN3C(=O)c4ccccc4C3=O)ccc12	i	i	63	i	i	i
CCN(CC)C(=O)Cn1cc(C(=O)C(=O)NCc2cccs2)c2ccccc21	i	nt	i	i	i	i
COc1ccc(CCNC(=O)CSc2nnc(-c3ccc(F)cc3)o2)cc1OC	i	i	i	i	i	129.5
O=C(O)CP(=O)(c1ccccc1)c1ccccc1	i	i	i	i	i	42
O=S(=O)(Cc1ccc(Cl)cc1)N1CCN(Cc2ccccc2)CC1	i	i	i	i	i	i
Cc1ccc2[nH]c(=O)c(N3CCOCC3)c(-c3ccccc3)c2c1	i	i	i	i	i	47.4
O=C(NC1CCCC1)C(c1ccccn1)N(C(=O)c1csnn1)C1CCCCC1 (centres undefined)	i	i	i	i	i	i
O=C(/C=C/c1ccccc1)NC1CCSC1=O (centres undefined)	i	i	i	i	i	i
CCSc1nnc(NC(=O)[C@H](C)N2C(=O)C3CC=CCC3C2=O)s1 (some centres undefined)	i	i	i	i	56	46
COC(/C=C/Nc1ccc(Br)cc1)=C(C#N)C#N	i	i	i	i	i	49
CC(C(=O)Oc1ccc2c(c1)OCO2)N1C(=O)c2ccccc2C1=O (centres undefined)	i	i	57	i	i	i
COc1ccc(C(=O)Nc2ccc(Cl)cc2C(=O)N2CCCC(C)C2)cc1 (centres undefined)	i	i	i	i	i	i
C=CCc1cccc2cc(C(=O)N3CCN(c4ccccn4)CC3)c(=O)oc12	i	i	i	i	i	i
Cc1sc2ncnc(Sc3ccccc3C(=O)Nc3ccccc3Cl)c2c1C	i	i	i	i	i	i
O=C(CN(Cc1ccccc1)C(=O)CSc1nnc(COc2ccccc2)o1)NC1CCCC1	i	?	i	i	i	i
